Screening data: PubChem, several laboratories
A selection: hits, their analogues and other compounds. The true share with any hit is near 2.1%.
NS3 helicase inh: inhibitors of Hepatitis C virus NS3 helicase | 0.56% of 290,000 active | inhibition, % at 10.9 µM | AID 1800 | NS3 helicase DNA unwinding, Cy5 molecular beacon fluorescence;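 active = inhibition above the mean of all tested compounds plus 3 SD, set per campaign, cut at about 35% in these data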
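Assay system – hepatitis C virus NS3 helicase domain fragment enzyme · Buffer or medium – MOPS pH 6.5, MgCl2, DTT, Tween20, BSA · Reagent – Cy5/quencher beacon DNA duplex and ATP to start · Compound – single 10.9 µM dose · Timing – 1 h at 25 °C · Technique – Cy5 beacon fluorescence read at start and 1 h · Measure – % inhibition of unwinding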
PABP polyA inh: blocks human PABP binding to poly(A) RNA. fluorescence polarization. inhibition, % at 35 µM. 1% of 290,000 active;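 note: calls also rest on retests at 20 µM and on dose response follow-up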
EBNA-1 inh: blocks EBNA-1 binding to DNA | EBNA-1 DNA binding, fluorescence polarization | inhibition, % at 14.8 µM | 0.34% of 300,000 active; in the data active = inhibition above about 28%
ZTA DNA inh: ZTA (EBV) inhibition in EBNA-1 counter-screen; P03206; ZTA-DNA binding, fluorescence polarization; inhibition, % at 11 µM; 0.15% of 320,000 active; AID 2234; in the data active = inhibition above about 33%
Target sequence (P03206 whole entry, looked up): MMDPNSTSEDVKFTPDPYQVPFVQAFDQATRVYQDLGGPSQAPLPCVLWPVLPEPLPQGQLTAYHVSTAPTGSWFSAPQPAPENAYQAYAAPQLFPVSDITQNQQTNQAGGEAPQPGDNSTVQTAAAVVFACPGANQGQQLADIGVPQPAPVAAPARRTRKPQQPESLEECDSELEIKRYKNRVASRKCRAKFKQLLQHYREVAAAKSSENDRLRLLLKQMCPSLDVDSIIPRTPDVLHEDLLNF
eIF4H FP inh: inhibitors of RNA binding by human eIF4H; Q15056; eIF4H fluorescence polarization binding assay; inhibition, % at 35 µM; 0.94% of 290,000 active; AID 2012;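 note: calls also rest on retests at 20 µM and on dose response follow-up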
PABP1 MLLE inh: inhibitors of microRNA-mediated deadenylation, human PABP1 MLLE binding | P11940 | GST-MLLE / FITC-PAM2 fluorescence polarization | inhibition, % at 20 µM | 0.36% of 360,000 active | AID 588489; in the data active = inhibition above about 35%, passing the limit was not always enough
Each line names hits and unclear results; the compound was inactive in the other large screens; ! = not confirmed by another sample. Unless noted, the rule behind the calls is not given here.

Cc1cc(NC(=O)Cn2nc(-c3ccccc3F)ccc2=O)ccc1-n1cnnn1	none
COc1ccc(NC(=O)Cn2ncc(Cl)c(Cl)c2=O)cc1S(=O)(=O)N1CCOCC1	PABP polyA inh 1.8
O=C(CN1CCOCC1)N/N=C/c1ccc(-c2ccc(C(=O)O)cc2)o1	PABP polyA inh 67.9
CN(CC(=O)c1c(N)n(C)c(=O)n(C)c1=O)c1ccccc1	none
O=C(N/N=C/c1cc2c(cc1[N+](=O)[O-])OCO2)c1ccc2c(c1)OCO2	none
CCCCn1c(N)c(C(=S)NC(=O)CC(C)C)c(=O)n(C)c1=O	PABP1 MLLE inh 41 (no result: EBNA-1 inh, ZTA DNA inh)
CC(C)(C)OC(=O)N1CCN(C(=O)c2[nH]cnc2C(=O)Nc2ccccc2F)CC1	none (no result: NS3 helicase inh, PABP polyA inh, EBNA-1 inh, ZTA DNA inh, eIF4H FP inh)
C=CCN1C(=O)/C(=C\c2ccc(Cl)cc2)N=C1SCC(=O)NC1CCCCC1	PABP1 MLLE inh 40
O=C(c1ccc(Cl)cc1)c1oc2ccccc2c1CS(=O)c1ccc(Cl)cc1 (stereo not given)	none
COc1ccccc1NS(=O)(=O)c1cc(NC(=O)Nc2cccc(C)c2)ccc1N1CCCCC1	PABP1 MLLE inh 38.1
N=c1c(S(=O)(=O)c2ccc(Br)cc2)cc2c(=O)n3ccccc3nc2n1Cc1ccco1	PABP polyA inh 64.3, eIF4H FP inh 96.5
Cc1ccc(S(=O)(=O)NC(C(=O)Oc2ccc3ccc(=O)oc3c2)c2ccccc2)cc1 (stereo not given)	none
CCN1CCc2nc3sc(C(=O)N4CCc5ccccc5C4)c(N)c3cc2C1	PABP polyA inh 88.7, eIF4H FP inh 98.5
Cc1ccccc1-c1nnc(CN2CCC(C)CC2)o1	none
C=CCNC(=O)C1CC(=O)N(c2ccc(OCc3ccccc3Cl)cc2)C1 (stereo not given)	none
Cc1cc(C(=O)CSc2nn3c(=O)c(C(C)(C)C)nnc3s2)c(C)n1C	PABP polyA inh 101.4, eIF4H FP inh 37.9
CCOC(=O)c1ccc(CNC(=O)CSc2nnc(-c3ccncc3)o2)cc1	none
CCCS(=O)(=O)N1CCN(CCN2C(=O)c3cccc4cccc(c34)C2=O)CC1	none
CN(Cc1ccccc1)C(=O)c1cccc(NC(=O)Cc2ccc(NC(=O)C3CCCN(C(=O)C4CCCCC4)C3)cc2)c1 (stereo not given)	none (no result: NS3 helicase inh, PABP polyA inh, EBNA-1 inh, ZTA DNA inh, eIF4H FP inh)
CCOC(=O)/C=c1\s/c(=C\c2ccc(C)cc2)c(=O)n1CC(=O)NCc1ccco1	EBNA-1 inh 45
CN(C)/N=C/C=C1\CC/C(=C\c2ccc(Br)cc2)C1=O	PABP polyA inh 82.9, eIF4H FP inh 66.6
CC/C(=N\NC(=O)C1CCCC1)c1cccc(Br)c1	none (no result: EBNA-1 inh, ZTA DNA inh)
CCC1(CC)NC(=O)N(CC(=O)Nc2sc3c(c2C(N)=O)CCC3)C1=O	PABP polyA inh 71, eIF4H FP inh 79
Cc1ncc([N+](=O)[O-])n1CC(C)O (stereo not given)	PABP polyA inh 3.9!, eIF4H FP inh inconclusive
C[C@H]1CN([C@@H](C)CO)C(=O)c2cccc(NC(=O)c3ccncc3)c2O[C@H]1CN(C)C(=O)Nc1ccccc1	none (no result: NS3 helicase inh, PABP polyA inh, EBNA-1 inh, ZTA DNA inh, eIF4H FP inh)
Cc1ccnc(NS(=O)(=O)c2ccc(NC(=O)CCc3ccccc3)cc2)n1	none
Cc1ccccc1N=Cc1cccc(O)c1O	eIF4H FP inh inconclusive
Nc1cccc(C(=O)N/N=C/c2ccsc2)c1	PABP polyA inh 5.5, eIF4H FP inh 84
COc1cc(NC(=O)Cn2cnc(C(=O)Nc3ccc(C)c(C)c3)n2)cc(OC)c1OC	none (no result: NS3 helicase inh, PABP polyA inh, EBNA-1 inh, ZTA DNA inh, eIF4H FP inh)
O=C(O)c1ccc(NS(=O)(=O)c2ccc3c(c2)C2C=CCC2C(c2ccccc2F)N3)cc1 (stereo not given)	PABP polyA inh 81.4 (no result: EBNA-1 inh, ZTA DNA inh)
COc1cccc(Nc2nnc(SCC3CCCCO3)s2)c1 (stereo not given)	none
O=C(CNC(=O)C1CCCCC1)NC1=NCCS1	PABP1 MLLE inh 39.7
Oc1ccccc1OCc1nc2ccccc2s1	none
Cc1ccc(C)n1-c1ccc(N2CCOCC2)cc1	none
CCn1c(/C=C/c2ccccc2)nc2ccccc21	none
CCOc1ccc(N(C)S(=O)(=O)c2ccc(C)c(C(=O)N3CCN(Cc4ccc5c(c4)OCO5)CC3)c2)cc1	none (no result: NS3 helicase inh, PABP polyA inh, EBNA-1 inh, ZTA DNA inh, eIF4H FP inh)
CCOC(=O)SC1=N/C(=C\c2ccc(N(C)C)cc2)C(=O)S1	PABP polyA inh 116, eIF4H FP inh 111
O=C(NC(=S)Nc1ccccc1Br)c1ccc2c(c1)OCO2	none
CCn1c(C)c(CS(=O)(=O)c2ccccc2)[nH]c1=O	PABP1 MLLE inh 38
CCN(CC)Cc1cc(O)c(CN(CC)CC)cc1O	eIF4H FP inh inconclusive, PABP1 MLLE inh 74 (no result: EBNA-1 inh, ZTA DNA inh)
O=C(NC(=S)Nc1ccc2oc(=O)ccc2c1)c1cccc(F)c1	none
CC(=O)Oc1c(Br)cc(N(C(C)=O)S(=O)(=O)c2ccccc2)c2ccccc12	none
c1ccc(Cc2nn3c(-c4ccncc4)nnc3s2)cc1	PABP1 MLLE inh 38
Cc1nc2c(c(=O)n1CCC1=CCCCC1)c1nc3ccccc3nc1n2/N=C/c1ccco1	PABP polyA inh 68, eIF4H FP inh 68
Cc1cc(C)n2nc(C(=O)Nc3ccc(S(=O)(=O)N4CCCC4)cc3)nc2n1	none
Cc1cccc(NC2CNC(=O)NC2=O)c1 (stereo not given)	none (no result: NS3 helicase inh, PABP polyA inh, EBNA-1 inh, ZTA DNA inh, eIF4H FP inh)
CCN(CC)c1ccc(SS(=O)(=O)O)cc1	PABP1 MLLE inh 43.1!
NCc1cc2c3c(c1)CCCN3CCC2	PABP polyA inh 114.6, eIF4H FP inh 92.9, PABP1 MLLE inh 36.5
O=C1C(Cl)=C(Nc2ccccc2)C(=O)c2ccccc21	none
N#CC(=C=[N-])/C=C(\C(=O)c1ccccc1)[n+]1ccccc1	none
O=C(O)c1ccc(CSc2n[nH]c(-c3ccco3)n2)cc1	NS3 helicase inh 36, PABP polyA inh 79, eIF4H FP inh 77
Cc1cc(O)ccc1N/C=C1\CCCC1=O	eIF4H FP inh 81.1
CCOC(=O)CSC1=N/C(=C\c2cc(OC)c(OC)c(OC)c2)C(=O)N1C	PABP1 MLLE inh 42.0
Cc1cc2cc(CN3C(=O)c4ccccc4C3=O)ccc2n1C	PABP1 MLLE inh 48
O=C(O)COc1ccc(/C=N/NC(=O)c2ccc(-c3csc(Nc4ccc(Cl)cc4)n3)cc2)cc1	eIF4H FP inh 98 (no result: EBNA-1 inh, ZTA DNA inh)
COc1ccc(-c2cc3c(=O)n(CC(=O)NCCN4CCCC4)nc(C)n3n2)cc1	none
COc1ccc(Cl)cc1N1CC(c2nc3ccccc3[nH]2)CC1=O (stereo not given)	none
C/C(=N\NC(=O)Cc1csc(N2CCOCC2)n1)c1ccccc1	none
Cc1cc(C(C)(C)C)oc1C(=O)N(CC(=O)NC1CCCC1)Cc1ccc(F)cc1	none
Cn1c(=O)c2ncn(CC(=O)N/N=C/C=C/c3ccccc3)c2n(C)c1=O	none
C=CCc1ccc(OCC(O)COc2ccc(CC=C)cc2OC)c(OC)c1	PABP polyA inh 72.1, eIF4H FP inh inconclusive
CCOC(=O)N1CCN(C(=O)CSCc2nc(-c3ccccc3F)oc2C)CC1	PABP1 MLLE inh 45.4
O=C(CNC(=O)c1ccco1)Nc1cc(Cl)ccc1N1CCOCC1	none
Cc1cc(C)nc(S/C=C/C(=O)c2ccccc2F)n1	PABP1 MLLE inh 42.0
COc1ccc(NC(=S)Nc2cccc(Cl)c2)cc1OC	PABP1 MLLE inh 36.8
